Assay results published in ChEMBL document CHEMBL5058577, “EUbOPEN Chemogenomics Library 2 (Multiplex)” (2022).

System: U2OS
Experiment: Multiplex assay against U2OS
Type: toxicity, cell-based
Conditions: human
Procedure, shortened: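 Imaging took place on a CQ1 microscope at 37°C and 5% CO2 once compound had been added to live cells stained at seeding with Hoechst33342, BioTracker Green Microtubule Cytoskeleton Dye, MitoTracker Red and Annexin V Alexa Fluor 680. CellPathfinder machine-learning gating classed cells as Hoechst high-intensity objects or normal cells, classed normal cells as having healthy, pyknosed or fragmented nuclei, and classed pyknosed cells as mitotic or apoptotic. Tubulin, mitochondrial-mass and membrane-permeability phenotypes are per cents of the healthy-nucleus cells.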

[1] = 12 h, 1 µM, compound concentration 1 uM, replicate 1
[2] = 12 h, 1 µM, compound concentration 1 uM, replicate 2
[3] = 12 h, 10 µM, compound concentration 10 uM, replicate 1
[4] = 12 h, 10 µM, compound concentration 10 uM, replicate 2
[5] = 24 h, 1 µM, compound concentration 1 uM, replicate 1
[6] = 24 h, 1 µM, compound concentration 1 uM, replicate 2
[7] = 24 h, 10 µM, compound concentration 10 uM, replicate 1
[8] = 24 h, 10 µM, compound concentration 10 uM, replicate 2
[9] = 48 h, 1 µM, compound concentration 1 uM, replicate 1
[10] = 48 h, 1 µM, compound concentration 1 uM, replicate 2
[11] = 48 h, 10 µM, compound concentration 10 uM, replicate 1
[12] = 48 h, 10 µM, compound concentration 10 uM, replicate 2

**Q.** `COc1cc2nc(N3CCN(C(=O)c4ccco4)CC3)nc(N)c2cc1OC.Cl` [PRAZOSIN HYDROCHLORIDE] was tested. Which “Population Apoptotic (%)” value [1] did it give?
**A.** 88%

**Q.** What about the “Population Fragmented Nuclei (%)” value [1] of the same compound?
**A.** 21%

**Q.** What about the “Population Healthy Nuclei (%)” value [1] of the same compound?
**A.** 70%

**Q.** And the “Population Hoechst High Intensity Objects (%)” value [1]?
**A.** 2%

**Q.** What about the “Population Membrane Permeable-Phenotype (%)” value [1] of the same compound?
**A.** 4%

**Q.** What about the “Population Mitochondria Different-Phenotype (%)” value [1] of the same compound?
**A.** 2%

**Q.** And the “Population Mitotic Cells (%)” value [1]?
**A.** 11%

**Q.** What about the “Population Normal (%)” value [1] of the same compound?
**A.** 97%

**Q.** And the “Population Pyknosed Nuclei (%)” value [1]?
**A.** 7%

**Q.** What about the “Population Tubulin-Different-Phenotype (%)” value [1] of the same compound?
**A.** 1%

**Q.** What about the “Total Cell Count” value [1] of the same compound?
**A.** 235

**Q.** And the “Population Apoptotic (%)” value [2]?
**A.** 94%

**Q.** And the “Population Fragmented Nuclei (%)” value [2]?
**A.** 18%

**Q.** What about the “Population Healthy Nuclei (%)” value [2] of the same compound?
**A.** 69%

**Q.** And the “Population Hoechst High Intensity Objects (%)” value [2]?
**A.** 1%

**Q.** What about the “Population Membrane Permeable-Phenotype (%)” value [2] of the same compound?
**A.** 5%

**Q.** What about the “Population Mitochondria Different-Phenotype (%)” value [2] of the same compound?
**A.** 7%

**Q.** And the “Population Mitotic Cells (%)” value [2]?
**A.** 5%

**Q.** What about the “Population Normal (%)” value [2] of the same compound?
**A.** 98%

**Q.** What about the “Population Pyknosed Nuclei (%)” value [2] of the same compound?
**A.** 12%

**Q.** And the “Population Tubulin-Different-Phenotype (%)” value [2]?
**A.** 8%

**Q.** And the “Total Cell Count” value [2]?
**A.** 159

**Q.** What about the “Population Apoptotic (%)” value [3] of the same compound?
**A.** 86%

**Q.** What about the “Population Fragmented Nuclei (%)” value [3] of the same compound?
**A.** 25%

**Q.** What about the “Population Healthy Nuclei (%)” value [3] of the same compound?
**A.** 67%

**Q.** What about the “Population Hoechst High Intensity Objects (%)” value [3] of the same compound?
**A.** 3%

**Q.** What about the “Population Membrane Permeable-Phenotype (%)” value [3] of the same compound?
**A.** 12%

**Q.** What about the “Population Mitochondria Different-Phenotype (%)” value [3] of the same compound?
**A.** 2%

**Q.** What about the “Population Mitotic Cells (%)” value [3] of the same compound?
**A.** 13%

**Q.** And the “Population Normal (%)” value [3]?
**A.** 96%

**Q.** What about the “Population Pyknosed Nuclei (%)” value [3] of the same compound?
**A.** 7%

**Q.** And the “Population Tubulin-Different-Phenotype (%)” value [3]?
**A.** 6%

**Q.** And the “Total Cell Count” value [3]?
**A.** 216

**Q.** And the “Population Apoptotic (%)” value [4]?
**A.** 72%

**Q.** What about the “Population Fragmented Nuclei (%)” value [4] of the same compound?
**A.** 15%

**Q.** What about the “Population Healthy Nuclei (%)” value [4] of the same compound?
**A.** 74%

**Q.** What about the “Population Hoechst High Intensity Objects (%)” value [4] of the same compound?
**A.** 0%

**Q.** What about the “Population Membrane Permeable-Phenotype (%)” value [4] of the same compound?
**A.** 4%

**Q.** And the “Population Mitochondria Different-Phenotype (%)” value [4]?
**A.** 5%

**Q.** What about the “Population Mitotic Cells (%)” value [4] of the same compound?
**A.** 27%

**Q.** What about the “Population Normal (%)” value [4] of the same compound?
**A.** 99%

**Q.** What about the “Population Pyknosed Nuclei (%)” value [4] of the same compound?
**A.** 9%

**Q.** And the “Population Tubulin-Different-Phenotype (%)” value [4]?
**A.** 7%

**Q.** And the “Total Cell Count” value [4]?
**A.** 114

**Q.** And the “Population Apoptotic (%)” value [5]?
**A.** 95%

**Q.** And the “Population Fragmented Nuclei (%)” value [5]?
**A.** 22%

**Q.** And the “Population Healthy Nuclei (%)” value [5]?
**A.** 69%

**Q.** And the “Population Hoechst High Intensity Objects (%)” value [5]?
**A.** 1%

**Q.** What about the “Population Membrane Permeable-Phenotype (%)” value [5] of the same compound?
**A.** 8%

**Q.** What about the “Population Mitochondria Different-Phenotype (%)” value [5] of the same compound?
**A.** 2%

**Q.** What about the “Population Mitotic Cells (%)” value [5] of the same compound?
**A.** 4%

**Q.** What about the “Population Normal (%)” value [5] of the same compound?
**A.** 98%

**Q.** What about the “Population Pyknosed Nuclei (%)” value [5] of the same compound?
**A.** 7%

**Q.** What about the “Population Tubulin-Different-Phenotype (%)” value [5] of the same compound?
**A.** 4%

**Q.** And the “Total Cell Count” value [5]?
**A.** 273

**Q.** What about the “Population Apoptotic (%)” value [6] of the same compound?
**A.** 100%

**Q.** What about the “Population Fragmented Nuclei (%)” value [6] of the same compound?
**A.** 15%

**Q.** What about the “Population Healthy Nuclei (%)” value [6] of the same compound?
**A.** 74%

**Q.** And the “Population Hoechst High Intensity Objects (%)” value [6]?
**A.** 0%

**Q.** And the “Population Membrane Permeable-Phenotype (%)” value [6]?
**A.** 10%

**Q.** What about the “Population Mitochondria Different-Phenotype (%)” value [6] of the same compound?
**A.** 5%

**Q.** What about the “Population Mitotic Cells (%)” value [6] of the same compound?
**A.** 0%

**Q.** What about the “Population Normal (%)” value [6] of the same compound?
**A.** 100%

**Q.** And the “Population Pyknosed Nuclei (%)” value [6]?
**A.** 10%

**Q.** And the “Population Tubulin-Different-Phenotype (%)” value [6]?
**A.** 9%

**Q.** And the “Total Cell Count” value [6]?
**A.** 188

**Q.** What about the “Population Apoptotic (%)” value [7] of the same compound?
**A.** 78%

**Q.** What about the “Population Fragmented Nuclei (%)” value [7] of the same compound?
**A.** 23%

**Q.** What about the “Population Healthy Nuclei (%)” value [7] of the same compound?
**A.** 68%

**Q.** And the “Population Hoechst High Intensity Objects (%)” value [7]?
**A.** 2%

**Q.** And the “Population Membrane Permeable-Phenotype (%)” value [7]?
**A.** 8%

**Q.** And the “Population Mitochondria Different-Phenotype (%)” value [7]?
**A.** 6%

**Q.** What about the “Population Mitotic Cells (%)” value [7] of the same compound?
**A.** 21%

**Q.** And the “Population Normal (%)” value [7]?
**A.** 97%

**Q.** And the “Population Pyknosed Nuclei (%)” value [7]?
**A.** 7%

**Q.** And the “Population Tubulin-Different-Phenotype (%)” value [7]?
**A.** 6%

**Q.** And the “Total Cell Count” value [7]?
**A.** 244

**Q.** What about the “Population Apoptotic (%)” value [8] of the same compound?
**A.** 85%

**Q.** What about the “Population Fragmented Nuclei (%)” value [8] of the same compound?
**A.** 13%

**Q.** And the “Population Healthy Nuclei (%)” value [8]?
**A.** 71%

**Q.** And the “Population Hoechst High Intensity Objects (%)” value [8]?
**A.** 1%

**Q.** What about the “Population Membrane Permeable-Phenotype (%)” value [8] of the same compound?
**A.** 7%

**Q.** And the “Population Mitochondria Different-Phenotype (%)” value [8]?
**A.** 5%

**Q.** What about the “Population Mitotic Cells (%)” value [8] of the same compound?
**A.** 14%

**Q.** And the “Population Normal (%)” value [8]?
**A.** 98%

**Q.** And the “Population Pyknosed Nuclei (%)” value [8]?
**A.** 15%

**Q.** And the “Population Tubulin-Different-Phenotype (%)” value [8]?
**A.** 4%

**Q.** And the “Total Cell Count” value [8]?
**A.** 138

**Q.** And the “Population Apoptotic (%)” value [9]?
**A.** 94%

**Q.** And the “Population Fragmented Nuclei (%)” value [9]?
**A.** 16%

**Q.** What about the “Population Healthy Nuclei (%)” value [9] of the same compound?
**A.** 74%

**Q.** And the “Population Hoechst High Intensity Objects (%)” value [9]?
**A.** 2%

**Q.** And the “Population Membrane Permeable-Phenotype (%)” value [9]?
**A.** 6%

**Q.** And the “Population Mitochondria Different-Phenotype (%)” value [9]?
**A.** 2%

**Q.** What about the “Population Mitotic Cells (%)” value [9] of the same compound?
**A.** 5%

**Q.** And the “Population Normal (%)” value [9]?
**A.** 97%

**Q.** What about the “Population Pyknosed Nuclei (%)” value [9] of the same compound?
**A.** 9%

**Q.** And the “Population Tubulin-Different-Phenotype (%)” value [9]?
**A.** 2%

**Q.** What about the “Total Cell Count” value [9] of the same compound?
**A.** 388

**Q.** And the “Population Apoptotic (%)” value [10]?
**A.** 100%

**Q.** What about the “Population Fragmented Nuclei (%)” value [10] of the same compound?
**A.** 15%

**Q.** And the “Population Healthy Nuclei (%)” value [10]?
**A.** 77%

**Q.** And the “Population Hoechst High Intensity Objects (%)” value [10]?
**A.** 1%

**Q.** And the “Population Membrane Permeable-Phenotype (%)” value [10]?
**A.** 7%

**Q.** And the “Population Mitochondria Different-Phenotype (%)” value [10]?
**A.** 7%

**Q.** What about the “Population Mitotic Cells (%)” value [10] of the same compound?
**A.** 0%

**Q.** And the “Population Normal (%)” value [10]?
**A.** 98%

**Q.** What about the “Population Pyknosed Nuclei (%)” value [10] of the same compound?
**A.** 7%

**Q.** And the “Population Tubulin-Different-Phenotype (%)” value [10]?
**A.** 5%

**Q.** What about the “Total Cell Count” value [10] of the same compound?
**A.** 266

**Q.** What about the “Population Apoptotic (%)” value [11] of the same compound?
**A.** 96%

**Q.** What about the “Population Fragmented Nuclei (%)” value [11] of the same compound?
**A.** 20%

**Q.** What about the “Population Healthy Nuclei (%)” value [11] of the same compound?
**A.** 71%

**Q.** And the “Population Hoechst High Intensity Objects (%)” value [11]?
**A.** 1%

**Q.** And the “Population Membrane Permeable-Phenotype (%)” value [11]?
**A.** 5%

**Q.** What about the “Population Mitochondria Different-Phenotype (%)” value [11] of the same compound?
**A.** 2%

**Q.** And the “Population Mitotic Cells (%)” value [11]?
**A.** 3%

**Q.** And the “Population Normal (%)” value [11]?
**A.** 98%

**Q.** What about the “Population Pyknosed Nuclei (%)” value [11] of the same compound?
**A.** 8%

**Q.** And the “Population Tubulin-Different-Phenotype (%)” value [11]?
**A.** 3%

**Q.** And the “Total Cell Count” value [11]?
**A.** 341

**Q.** And the “Population Apoptotic (%)” value [12]?
**A.** 94%

**Q.** What about the “Population Fragmented Nuclei (%)” value [12] of the same compound?
**A.** 15%

**Q.** And the “Population Healthy Nuclei (%)” value [12]?
**A.** 76%

**Q.** And the “Population Hoechst High Intensity Objects (%)” value [12]?
**A.** 2%

**Q.** And the “Population Mitochondria Different-Phenotype (%)” value [12]?
**A.** 6%

**Q.** What about the “Population Mitotic Cells (%)” value [12] of the same compound?
**A.** 5%

**Q.** What about the “Population Normal (%)” value [12] of the same compound?
**A.** 97%

**Q.** And the “Total Cell Count” value [12]?
**A.** 208
